Here are results for eight compounds from article PMC4327942 (Chemistry & biology, 2010).

Data set [1] concerns HIF ODD-luciferase reporter. As to the kind of experiment: HTS of SH-SY5Y ODD-luc reporter cells, 384-well, 10 μM compound, 3 hr. The class given is cell-based, human. The conditions noted are these: for activation at 10 µM: Homo sapiens, SH-SY5Y, 3 h, read-out: reporter activation (%).
Data set [2] deals with HIF ODD-luciferase reporter. Description: ODD-luc reporter activation, concentration titration in 96-well plates. The format is cell-based, human. As to conditions: SH-SY5Y; for IC50: Homo sapiens, read-out: IC50 (reporter activation); for “Lag,” (concentration lag of reporter titration curve): ODD-luc reporter.
A short description of data set [3]: Iron binding by displacement of calcein from its complex with iron. The class given is physicochemical. The conditions noted are these: for ka, association rate constant for iron binding: calcein-iron complex 1 μM:1 μM, oxyquinoline 5-20 μM; for Kd: read-out: KFe, apparent iron binding constant, calcein displacement, 5 mM Tris-HCl buffer (pH 7.5).
In a further data set the test system is cortical neurons. Description: Neuroprotection in HCA. The format is cell-based, rat. The conditions noted are these: HCA model. A digest of the protocol:
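Forebrain neurons from E17 Sprague-Dawley rat embryos were plated at 10^6 cells/ml in 96-well plates. After 16 hr they were rinsed with warm PBS and moved to MEM containing 5 mM HCA plus test compound (0.25-2 μM). Incubation ran 24 hr or longer, until HCA-only controls reached 90% death. Viability was read by MTT.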

Setting [4] is: 10 μM, 3 hr, SH-SY5Y-ODD-luc cells.

As for `O=C(C=C(O)c1ccccc1)c1ccccc1O` [2′β-dihydroxychalcone], the “reporter activation (fold)” value in data set [1] (setting [4]) stood at 7.5 fold. Besides, in data set [1] (10 μM, 3 hr, SH-SY5Y-ODD-luc cells, ciclopirox = 100%, DMSO = 0%), the “reporter activation (%)” value is 71%.
`O=C1/C(=N\Nc2nc3ccccc3s2)C(c2ccccc2)=NN1c1ccccc1` [(Z)-4-(benzo[d]thiazol-2-yl-hydrazono)-1,3-diphenyl-1H-pyrazol-5(4H)-one]: the activation at 10 µM in data set [1] is 70%.
With `Cc1cc(C2CCCCC2)n(O)c(=O)c1` [Ciclopirox, ciclopirox], in data set [1] (10 μM, 3 hr incubation), the “increase of background signal for the wild-type ODD-luc reporter (PYIP line)” value came to 10 fold. For the same compound, the “reporter signal as % of the threshold value (control line AYIA)” value in data set [1] (10 μM, 3 hr incubation, PYIP line) is on record as roughly 50%. For the same compound, in data set [2], the IC50 worked out at 4.5 ± 0.5 µM and the ““Lag,” (concentration lag of reporter titration curve)” value came out at 2 ± 0.5 µM. In data set [3], the “ka, association rate constant for iron binding” value was 300 ± 50 M⁻¹ s⁻¹ and the Kd was 80 ± 20 nM.
Take `O=C1/C(=N\Nc2nccs2)C(c2ccccc2)=NN1c1ccccc1` [I, (Z)-1,3-diphenyl-4-(thiazol-2-yl-hydrazono)-1H-pyrazol-5(4H)-one]: the activation at 10 µM in data set [1] came out at 86%.
As to `NNc1nc(-c2ccccc2)cc(-c2ccccc2)n1` [II, 2-hydrazinyl-4,6-diphenylpyrimidine], the “reporter activation (fold)” value in data set [1] (setting [4]) is 6.7 fold. For the same compound, in data set [1], the activation at 10 µM amounted to 64%. The “iron chelation properties in solution (in words)” value in data set [3] is on record as “no iron chelation properties in solution”.
Regarding `S=C(Nc1ccccc1)Nc1nccs1` [III, 1-phenyl-3-(1,3-thiazol-2-yl)thiourea], the “reporter activation (fold)” value in data set [1] (setting [4]) is on record as 5 fold. Also, in data set [1], the activation at 10 µM is 41%.
Taken in the same sequence, the figures for `N[C@@H](Cc1ccc(O)c(O)c1)C(=O)O` [L-Dopa] were 3 fold and 21%.
For `Oc1cccc2cccnc12` [Oxyquinoline, 8-hydroxyquinoline], the “reporter activation (fold)” value in data set [1] (setting [4]) is on record as 4-5 fold. Also, the activation at 10 µM in data set [1] fell in the range of 35 to 45%. Also, in data set [2], the IC50 was 10 ± 1 µM and the ““Lag,” (concentration lag of reporter titration curve)” value was 4 ± 0.5 µM. In data set [3], the “ka, association rate constant for iron binding” value was 110 ± 20 M⁻¹ s⁻¹ and the Kd was 200 ± 50 nM. For the same compound, the “times less potent as neuroprotectants (versus compounds 7 and 8)” value in the data set on cortical neurons is 20-40 times.
